Measured values published in ChEMBL document CHEMBL1144825, “A different molecular mechanism underlying antimicrobial and hemolytic actions of temporins A and L” (J Med Chem, 2008).

Legend:
Escherichia coli = experiment: Antimicrobial activity against Escherichia coli D21 after 18 to 20 hrs by micro-broth dilution method; assay type: functional
Summary of the method: (§1)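 Microbroth dilution per NCCLS (2001): midlog-phase bacteria at 2 × 10^6 CFU/mL in Mueller-Hinton medium mixed 1:1 with MH broth containing peptide in serial 2-fold dilutions (20% ethanol), range 0.75-24 µM. Incubated 18–20 h at 37 °C; growth read as absorbance at 600 nm. MIC taken as the lowest peptide concentration giving 100% growth inhibition.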

[1] = Antimicrobial activity against […] faecalis ATCC 29212 after 18 to 20 hrs by microbroth dilution method; assay type: functional; summary of the method: as §1
Pseudomonas aeruginosa = experiment: Antimicrobial activity against Pseudomonas aeruginosa ATCC 15692 after 18 to 20 hrs by microbroth dilution method; assay type: functional; summary of the method: as §1
Pseudomonas syringae = experiment: Antimicrobial activity against Pseudomonas syringae pv tabaci after 18 to 20 hrs by micro-broth dilution method; assay type: functional; summary of the method: as §1
[2] = tested on: Yersinia pseudotuberculosis; experiment: Antimicrobial activity against Yersinia pseudotuberculosis YP3 after 18 to 20 hrs by micro-broth dilution method; assay type: functional
Summary of the method: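 Microbroth dilution per NCCLS (2001). Mid-log bacteria at 2 × 10^6 CFU/mL in Mueller-Hinton broth are mixed 1:1 with MH broth holding serial 2-fold peptide dilutions in 20% ethanol, range 0.75-24 µM. Plates are incubated 18–20 h at 37 °C and growth is read as A600. MIC is the lowest concentration giving 100% growth inhibition.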

Priestia megaterium = experiment: Antimicrobial activity against Bacillus megaterium Bm11 after 18 to 20 hrs by micro-broth dilution method; assay type: functional; summary of the method: as §1
Staphylococcus aureus [3] = experiment: Antimicrobial activity against Staphylococcus aureus Cowan 1 after 18 to 20 hrs by micro-broth dilution method; assay type: functional; summary of the method: as §1
Staphylococcus aureus [4] = experiment: Antimicrobial activity against Staphylococcus aureus ATCC 25923 after 18 to 20 hrs by micro-broth dilution method; assay type: functional; summary of the method: as §1
Staphylococcus capitis = experiment: Antimicrobial activity against Staphylococcus capitis after 18 to 20 hrs by micro-broth dilution method; assay type: functional; summary of the method: as §1
[5] = tested on: Staphylococcus epidermidis; experiment: Antimicrobial activity against Staphylococcus epidermidis ATCC 12228 after 18 to 20 hrs by micro-broth dilution method; assay type: functional; summary of the method: as §1
Streptococcus pyogenes = experiment: Antimicrobial activity against Streptococcus pyrogenes ATCC 21547 after 18 to 20 hrs by micro-broth dilution method; assay type: functional; summary of the method: as §1
Candida albicans = experiment: Antimicrobial activity against Candida albicans ATCC 10231 after 18 to 20 hrs by micro-broth dilution method; assay type: functional
Summary of the method: (§2)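 Yeasts tested by NCCLS (2001) microbroth dilution in Winge medium: cells mixed 1:1 with medium containing peptide in serial 2-fold dilutions (20% ethanol), range 0.75-24 µM. Incubated 18–20 h at 30 °C; absorbance read at 600 nm. MIC defined as the peptide concentration giving 100% growth inhibition.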

Saccharomyces cerevisiae = experiment: Antimicrobial activity against Saccharomyces cerevisiae after 18 to 20 hrs by micro-broth dilution method; assay type: functional; summary of the method: as §2
Saccharomyces = experiment: Antimicrobial activity against Saccharomyces pombe after 18 to 20 hrs by micro-broth dilution method; assay type: functional; summary of the method: as §2
[6] = Toxicity assessed as hemolytic activity in human erythrocytes at 3 uM after 30 mins; assay type: cell-based, Erythrocyte; conditions: read-out: Activity
Summary of the method: (§3)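 Human erythrocyte suspension in 0.9% (w/v) NaCl incubated 30 min at 37 °C with gentle mixing alongside serial 2-fold peptide dilutions (peptide dissolved in 20% ethanol). After centrifugation, supernatant absorbance read at 415 nm. Complete lysis reference obtained by suspending erythrocytes in distilled water.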

[7] = Toxicity assessed as hemolytic activity in human erythrocytes at 6 uM after 30 mins; assay type: cell-based, Erythrocyte; conditions: read-out: Activity; summary of the method: as §3
[8] = Toxicity assessed as hemolytic activity in human erythrocytes at 12 uM after 30 mins; assay type: cell-based, Erythrocyte; conditions: read-out: Activity; summary of the method: as §3
[9] = Toxicity assessed as hemolytic activity in human erythrocytes at 24 uM after 30 mins; assay type: cell-based, Erythrocyte; conditions: read-out: Activity; summary of the method: as §3

Substance | MIC (Escherichia coli) [µM] | MIC [1] [µM] | MIC (Pseudomonas aeruginosa) [µM] | MIC (Pseudomonas syringae) [µM] | MIC [2] [µM] | MIC (Priestia megaterium) [µM] | MIC (Staphylococcus aureus [3]) [µM] | MIC (Staphylococcus aureus [4]) [µM] | MIC (Staphylococcus capitis) [µM] | MIC [5] [µM] | MIC (Streptococcus pyogenes) [µM] | MIC (Candida albicans) [µM] | MIC (Saccharomyces cerevisiae) [µM] | MIC (Saccharomyces) [µM] | hemolysis at 0.5 h, 3 µM [6] [%] | hemolysis at 0.5 h, 6 µM [7] [%] | hemolysis at 0.5 h, 12 µM [8] [%] | hemolysis at 0.5 h, 24 µM [9] [%]
H-FLPLIGRVLSGIL-NH2 [TEMPORIN A] | > 24 | 12 | > 24 | > 24 | 12 | 1.5 | 1.5 | 3 | 1.5 | 3 | 12 | 12 | 6 | 3 | 3 | 4.5 | 6 | 28
H-FLQLIGRVLSGIL-NH2 [GLN-TA, TEMPORIN A] | > 24 | 6 | > 24 | > 24 | 6 | 0.75 | 1.5 | 1.5 | 1.5 | 1.5 | 6 | 6 | 6 | 3 | 9 | 18 | 70 | 92
H-FVPWFSKFLGRIL-NH2 | 12 | 6 | 24 | 6 | 3 | 1.5 | 1.5 | 3 | 1.5 | 1.5 | 6 | 6 | 6 | 3 | 6 | 10 | 42 | 92
H-FVQWFSKFLGRIL-NH2 [TEMPORIN L] | 12 | 6 | 24 | 6 | 3 | 1.5 | 3 | 3 | 1.5 | 3 | 6 | 12 | 6 | 6 | 13 | 48 | 92 | 94
